Reference: ChEMBL document CHEMBL4270668, “Design, Synthesis, Molecular Dynamics Simulation, and Functional Evaluation of a Novel Series of 26RFa Peptide Analogues Containing a Mono- or Polyalkyl Guanidino Arginine Derivative” (J Med Chem, 2018)
Active and inactive are the calls of the source. No cut-off for these calls is given here. Starred links: 1 amine or outer side, 2 acyl side, 3 side chain; linkers in the order of their positions; H or OH if unused. Non-standard residues stand in square brackets, D forms with d. Residues, ends and D or L forms follow the SMILES beside them. X1 = C/N=C(\NCCC[C@H](N[*:1])C(=O)[*:2])N(C)C; Arg(Me2a) = CN(C)C(=N)NCCC[C@H](N)C(=O)O; Arg(Me) = CNC(=N)NCCC[C@H](N)C(=O)O

Legend:
[1] = biological target: T1, Pyroglutamylated RF-amide peptide receptor (Homo sapiens, UniProt Q96P65); assay: Agonist activity at human QRFPR expressed in CHO cells co-expressing Galpha16 assessed as increase Ca2+ mobilization after 3 mins by Fluo-4 AM-based scanning fluorometery; type: functional, cell-based
T1 sequence (Q96P65 whole entry): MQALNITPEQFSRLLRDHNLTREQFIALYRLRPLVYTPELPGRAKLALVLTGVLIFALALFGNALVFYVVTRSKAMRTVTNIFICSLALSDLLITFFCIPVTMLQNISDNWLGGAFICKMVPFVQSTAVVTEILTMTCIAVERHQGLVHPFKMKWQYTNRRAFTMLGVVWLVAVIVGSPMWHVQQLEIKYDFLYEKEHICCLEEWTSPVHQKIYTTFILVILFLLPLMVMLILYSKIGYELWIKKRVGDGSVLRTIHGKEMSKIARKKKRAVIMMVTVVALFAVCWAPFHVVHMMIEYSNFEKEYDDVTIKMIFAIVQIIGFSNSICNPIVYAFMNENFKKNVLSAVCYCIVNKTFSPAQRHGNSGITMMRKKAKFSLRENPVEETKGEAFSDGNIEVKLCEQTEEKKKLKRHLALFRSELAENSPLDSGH
In short: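 CHO-Gα16 cells stably expressing human QRFPR, seeded at 40,000 cells/well 24 h ahead. Loaded 1 h with 2 µM Fluo-4 AM plus 0.01% pluronic acid, washed, then 30 min in HBSS with 2.5 mM probenecid and 5 mM HEPES. Compounds added at final 10^-11 to 10^-5 M; fluorescence recorded 3 min on a scanning fluorometer. EC50 from sigmoidal variable-slope fits, ≥3 experiments in triplicate.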

[2] = biological target: T1, Pyroglutamylated RF-amide peptide receptor; assay: (§1) Antagonist activity at human QRFPR expressed in CHO cells co-expressing Galpha16 assessed as inhibition of 26RFa-induced Ca2+ mobilization preincubated for 15 mins followed by agonist addition measured after 3 mins by Fluo-4 AM-based scanning fluorometery; type: functional, cell-based
In short: (§2)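 CHO-Gα16-hQRFPR cells loaded 1 h with 2 µM Fluo-4 AM, then incubated 15 min with graded compound. A 10^-7 M final 26RFa pulse was given during recording. Background subtracted, baseline normalized to 100%, peak fluorescence taken per concentration. IC50 from sigmoidal variable-slope fits, ≥3 experiments in triplicate. Maximal effect at 10^-4 M expressed as % inhibition of the 26RFa (10^-7 M) response.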

[3] = biological target: T2, Pyroglutamylated RF-amide peptide receptor (Homo sapiens) (UniProt Q96P65); assay: as §1, with “mobilization at 100 uM” for “mobilization”, “fluorometery relative to 26RFa (20 to 26 residues)” for “fluorometery”; type: functional, cell-based; in short: as §2
T2 sequence (whole entry): T1 sequence (Q96P65 whole entry)

Mus musculus [4] = assay: Induction of insulin-induced hypoglycemia in C57Bl/6J mouse at 148 ug/kg, ip measured up to 90 mins post insulin injection by insulin tolerance test; type: functional, organism-based
In short: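 Mice fasted 6 h with water available, then given i.p. human insulin 0.75 U/kg together with peptide 148 µg/kg (equimolar to 26RFa) or vehicle. Tail-vein plasma glucose read by glucometer at 0, 15, 30, 60 and 90 min. At least eight animals per group; two-way ANOVA with Tukey post-test.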

Mus musculus [5] = assay: Induction of insulin-induced hypoglycemia in C57Bl/6J mouse at 148 ug/kg, ip measured after 90 mins post insulin injection by insulin tolerance test; type: functional, organism-based; conditions: 741 ug/kg, in the assay text read “741 ug/kg” for “148 ug/kg”
[6] = biological target: T2, Pyroglutamylated RF-amide peptide receptor (Homo sapiens); assay: Antagonist activity at human QRFPR expressed in CHO cells co-expressing Galpha16 assessed as inhibition of 26RFa-induced Ca2+ mobilization at 10 uM preincubated for 30 mins followed by agonist addition measured after 3 mins by Fluo-4 AM-based scanning fluorometery; type: functional, cell-based
In short: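 One-dose screen in CHO-Gα16 cells stably expressing human QRFPR, Fluo-4 AM loaded. Cells incubated 30 min with analogue at 10^-5 M, then challenged with 26RFa at 10^-7 M during fluorescence recording. Response normalized to 26RFa alone in HBSS.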

Mus musculus [7] = assay: Induction of insulin-induced hypoglycemia in C57Bl/6J mouse at 500 ug/kg, ip measured up to 90 mins post insulin injection by insulin tolerance test; type: functional, organism-based
In short: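 Mice fasted 6 h, then given i.p. insulin 0.75 U/kg with 26RFa 500 µg/kg, or phosphate buffer as vehicle. Tail-vein plasma glucose measured by glucometer at 0, 15, 30, 60 and 90 min. n = 8 per group; two-way ANOVA with Tukey post-test.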

EC50 [1]	IC50 [2]	Imax [3]	inhibition [6]	Compound	Activity (Mus musculus [4])	Activity (Mus musculus [5])	Activity (Mus musculus [7])
> 100 µM	6.06 µM	80%		CN(C)C(=N)NCCC[C@H](NC(=O)[C@H](Cc1ccccc1)NC(=O)[C@H](CO)NC(=O)[C@H](Cc1ccccc1)NC(=O)CNC(=O)CN)C(=O)N[C@@H](Cc1ccccc1)C(N)=O (H-GGFSF[Arg(Me2a)]F-NH2)			
0.0664 µM				CNC(=N)NCCC[C@H](NC(=O)[C@H](Cc1ccccc1)NC(=O)[C@H](CO)NC(=O)[C@H](Cc1ccccc1)NC(=O)CNC(=O)CN)C(=O)N[C@@H](Cc1ccccc1)C(N)=O (H-GGFSF[Arg(Me)]F-NH2)	inactive	Active	
> 100 µM	8.25 µM	87.5%	47%	C/N=C(\NCCC[C@H](NC(=O)[C@H](Cc1ccccc1)NC(=O)[C@H](CO)NC(=O)[C@H](Cc1ccccc1)NC(=O)CNC(=O)CN)C(=O)N[C@@H](Cc1ccccc1)C(N)=O)N(C)C (H-GGFSF[X1]F-NH2)			
0.046 µM				H-VGTALGSLAEELNGYNRKKGGFSFRF-NH2			Active
